Measured values as given in ChEMBL document CHEMBL2146441, “2,6-Disubstituted imidazo[2,1-b][1,3,4]thiadiazoles: search for anticancer agents” (2012).

How the values were obtained:
Format in all cases: functional
OVCAR-5 [1] = assay: Cytotoxicity against human OVCAR5 cells assessed as cell growth at 10^-5 M after 48 hrs by SRB assay; details: OVCAR-5, 48 h, read-out: Activity
SF-295 [2] = assay: Growth inhibition of human SF295 cells after 48 hrs by SRB assay; details: SF-295, 48 h; for CC50: read-out: LC50 (the source's name)
In short: (§1)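 Adherent NCI-60 lines grown in RPMI 1640 with 5% FBS, seeded at 5000–40,000 cells/well, and preincubated 24 h at 37 °C, 5% CO2. Compound, stocked in DMSO, given either once at 10^-5 M or at five 10-fold dilutions for 48 h. Cells fixed with cold TCA (final 10%), stained with 0.4% SRB, and read at 515 nm. GI50 taken as 50% reduction in net protein increase versus time-zero and control plates.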

MDA-MB-435 [3] = assay: Growth inhibition of human MDA-MB-435 cells after 48 hrs by SRB assay; details: MDA-MB-435, 48 h; in short: as §1
ACHN = assay: Growth inhibition of human ACHN cells after 48 hrs by SRB assay; details: for CC50: read-out: LC50 (the source's name)
In short: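 Same 48 h NCI-60 five-dose SRB protocol. Adherent lines were fixed with cold TCA at 10% final; suspension lines such as CCRF-CEM were fixed with 16% final TCA. Stain was 0.4% SRB in 1% acetic acid for 10 min, solubilized in 10 mM Tris base and read at 515 nm. GI50 came from log concentration–growth curves, solving [(Ti−Tz)/(C−Tz)]×100 = 50.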

MDA-MB-468 = assay: Growth inhibition of human MDA-MB-468 cells after 48 hrs by SRB assay; details: MDA-MB-468, 48 h; in short: as §1
BT-549 = assay: Cytotoxicity against human BT549 cells assessed as cell growth at 10^-5 M after 48 hrs by SRB assay; details: BT-549, 48 h, read-out: Activity
In short: (§2)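 NCI-60 screen: lines kept in RPMI 1640 with 5% FBS, seeded at 5000–40,000 cells/well by doubling time, preincubated 24 h at 37 °C in 5% CO2. Time-zero plates TCA-fixed at drug addition. DMSO stocks diluted in medium, 48 h exposure. Fixation in cold TCA (final 10% adherent, 16% suspension), 0.4% SRB stain, solubilised in 10 mM Tris base, A515. Percent growth computed against control and time-zero.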

HOP-92 [4] = assay: Cytotoxicity against human HOP92 cells assessed as cell growth at 10^-7 M after 48 hrs by SRB assay; details: HOP-92, 48 h, read-out: Activity
In short: (§3)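 NCI-60 five-dose screen. Cells were grown in RPMI 1640 with 5% FBS and seeded at 5000–40,000 cells/well according to doubling time. They were pre-incubated 24 h at 37 °C in 5% CO₂, and time-zero (Tz) plates were TCA-fixed at drug addition. Five 10-fold dilutions of DMSO stock were applied for 48 h. Read-out was SRB staining, 515 nm absorbance, with percent growth calculated versus Tz and untreated control.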

NCI-H460 = assay: Cytotoxicity against human NCI-H460 cells assessed as cell growth at 10^-7 M after 48 hrs by SRB assay; details: NCI-H460, 48 h, read-out: Activity
MDA-MB-435 [5] = assay: Cytotoxicity against human MDA-MB-435 cells assessed as cell growth at 10^-7 M after 48 hrs by SRB assay; details: MDA-MB-435, 48 h, read-out: Activity
SK-MEL-28 = assay: Cytotoxicity against human SK-MEL-28 cells assessed as cell growth at 10^-7 M after 48 hrs by SRB assay; details: SK-MEL-28, 48 h, read-out: Activity
HOP-92 [6] = assay: Cytotoxicity against human HOP92 cells assessed as cell growth at 10^-4 M after 48 hrs by SRB assay; details: HOP-92, 48 h, read-out: Activity; in short: as §3
HCC 2998 = assay: Cytotoxicity against human HCC2998 cells assessed as cell growth at 10^-4 M after 48 hrs by SRB assay; details: HCC 2998, 48 h, read-out: Activity; in short: as §2
SF-295 [7] = assay: Cytotoxicity against human SF295 cells assessed as cell growth at 10^-4 M after 48 hrs by SRB assay; details: SF-295, 48 h, read-out: Activity
OVCAR-5 [8] = assay: Cytotoxicity against human OVCAR5 cells assessed as cell growth at 10^-4 M after 48 hrs by SRB assay; details: OVCAR-5, 48 h, read-out: Activity
OVCAR-8 = assay: Cytotoxicity against human OVCAR8 cells assessed as cell growth at 10^-4 M after 48 hrs by SRB assay; details: OVCAR-8, 48 h, read-out: Activity
A498 = assay: Cytotoxicity against human A498 cells assessed as cell growth at 10^-7 M after 48 hrs by SRB assay; details: A498, 48 h, read-out: Activity; in short: as §2
A549 = assay: Cytotoxicity against human A549 cells assessed as cell growth at 10^-8 M after 48 hrs by SRB assay; details: A549, 48 h, read-out: Activity; in short: as §2
Malme-3M = assay: Cytotoxicity against human MALME-3M cells assessed as cell growth at 10^-8 M after 48 hrs by SRB assay; details: read-out: Activity
UACC-62 = assay: Cytotoxicity against human UACC62 cells assessed as cell growth at 10^-8 M after 48 hrs by SRB assay; details: UACC-62, 48 h, read-out: Activity
UO-31 = assay: Cytotoxicity against human UO31 cells assessed as cell growth at 10^-8 M after 48 hrs by SRB assay; details: UO-31, 48 h, read-out: Activity
PC-3 = assay: Cytotoxicity against human PC3 cells assessed as cell growth at 10^-8 M after 48 hrs by SRB assay; details: PC-3, 48 h, read-out: Activity
[9] = Cytotoxicity against human […] cells assessed as cell growth at 10^-6 M after 48 hrs by SRB assay; details: 48 h, read-out: Activity
EKVX = assay: Cytotoxicity against human EKVX cells assessed as cell growth at 10^-6 M after 48 hrs by SRB assay; details: read-out: Activity; in short: as §2
SNB-75 = assay: Cytotoxicity against human SNB75 cells assessed as cell growth at 10^-6 M after 48 hrs by SRB assay; details: SNB-75, 48 h, read-out: Activity
[10] = Cytotoxicity against human NCI-ADR-RES cells assessed as cell growth at 10^-6 M after 48 hrs by SRB assay; details: read-out: Activity
HT-29 = assay: Growth inhibition of human HT-29 cells after 48 hrs by SRB assay; details: HT-29, 48 h; in short: as §1
KM12 = assay: Growth inhibition of human KM12 cells after 48 hrs by SRB assay; details: KM12, 48 h; in short: as §1
[11] = Cytotoxicity against human […] cells assessed as cell growth at 10^-5 M after 48 hrs by SRB assay; details: RPMI8266, 48 h, read-out: Activity

Structure (SMILES) | growth at 10 µM (OVCAR-5 [1]) | GI50 (SF-295 [2]) | TGI (SF-295 [2]) | CC50 (SF-295 [2]) | GI50 (MDA-MB-435 [3]) | LC50 (MDA-MB-435 [3]) | TGI (MDA-MB-435 [3]) | GI50 (ACHN) | TGI (ACHN) | CC50 (ACHN) | GI50 (MDA-MB-468) | LC50 (MDA-MB-468) | TGI (MDA-MB-468) | growth at 10 µM (BT-549) | growth at 0.1 µM (HOP-92 [4]) | growth at 0.1 µM (NCI-H460) | growth at 0.1 µM (MDA-MB-435 [5]) | growth at 0.1 µM (SK-MEL-28) | growth at 100 µM (HOP-92 [6]) | growth at 100 µM (HCC 2998) | other results
COc1ccc(-c2nn3cc(-c4ccc(O)cc4O)nc3s2)cc1 | 20% | 2.16 µM | 15.1 µM | > 100 µM | 2.61 µM | > 100 µM | 18.6 µM | 3.52 µM | > 100 µM | > 100 µM | 1.5 µM | > 100 µM | 17.6 µM | 12% | 64% | 101% | 91% | 92% | -21% | -3% | growth at 100 µM (SF-295 [7]): -13%; growth at 100 µM (OVCAR-5 [8]): 2%; growth at 100 µM (OVCAR-8): -8%; growth at 0.1 µM (A498): 70%; growth at 0.01 µM (A549): 96%; growth at 0.01 µM (Malme-3M): 87%; growth at 0.01 µM (UACC-62): 98%; growth at 0.01 µM (UO-31): 84%; growth at 0.01 µM (PC-3): 96%; growth at 1 µM [9]: 69%; growth at 1 µM (EKVX): 65%; growth at 1 µM (SNB-75): 33%; growth at 1 µM [10]: 81%; GI50 (HT-29): 2.95 µM; LC50 (concentration killing 50% of cells) (HT-29): > 100 µM; TGI (HT-29): 20.2 µM; Concentration killing 50% of cells (LC50) (KM12): > 100 µM; GI50 (KM12): 3.61 µM; TGI (KM12): > 100 µM; growth at 10 µM [11]: 10%
COc1ccc(-c2nn3cc(-c4cccc(N)c4)nc3s2)cc1 | 47% | 2.88 µM | 29.3 µM | > 100 µM | 2.58 µM | 89.6 µM | 14.8 µM | 4.5 µM | 21.8 µM | 91.3 µM | 1.83 µM | > 100 µM | 9.32 µM | 24% | 53% | 92% | 88% | 95% | -52% | 6% | growth at 100 µM (SF-295 [7]): -27%; growth at 100 µM (OVCAR-5 [8]): -23%; growth at 100 µM (OVCAR-8): -54%; growth at 0.1 µM (A498): 79%; growth at 0.01 µM (A549): 106%; growth at 0.01 µM (Malme-3M): 102%; growth at 0.01 µM (UACC-62): 93%; growth at 0.01 µM (UO-31): 86%; growth at 0.01 µM (PC-3): 91%; growth at 1 µM [9]: 55%; growth at 1 µM (EKVX): 50%; growth at 1 µM (SNB-75): 52%; growth at 1 µM [10]: 85%; GI50 (HT-29): 4.27 µM; LC50 (concentration killing 50% of cells) (HT-29): > 100 µM; TGI (HT-29): 23.2 µM; Concentration killing 50% of cells (LC50) (KM12): > 100 µM; GI50 (KM12): 5.34 µM; TGI (KM12): 27.5 µM; growth at 10 µM [11]: 6%
